Source: PubChem BioAssay
MrgX1 agonist: agonists of human MrgX1 receptor, primary screen, HEK293 cells, Fluo-4 calcium flux. Mas-related G-protein coupled receptor member X1 (Homo sapiens), Q96LB2. Fluo-4 calcium fluorescence, agonist mode; stronger effect = higher value. B-score at 10 µM. actives 0.44% (n = 310,000). AID 588627, 2011;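 active means calcium response B-score plate-corrected fluorescence ratio at least 3 library SD, with starting fluorescence B-score inside 5 SD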
Target sequence (Q96LB2 whole entry, looked up): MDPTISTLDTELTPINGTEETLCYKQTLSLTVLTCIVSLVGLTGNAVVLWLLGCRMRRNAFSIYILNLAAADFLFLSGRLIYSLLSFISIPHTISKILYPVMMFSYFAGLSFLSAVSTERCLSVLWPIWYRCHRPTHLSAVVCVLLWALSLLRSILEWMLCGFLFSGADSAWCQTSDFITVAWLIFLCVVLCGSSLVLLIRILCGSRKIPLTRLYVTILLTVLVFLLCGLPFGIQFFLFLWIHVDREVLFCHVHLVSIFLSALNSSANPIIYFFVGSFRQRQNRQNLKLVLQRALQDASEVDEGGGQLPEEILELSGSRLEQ
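Material: MrgX1-expressing HEK293 cells / Dosing: compound as first of three additions / Incubation: overnight seeding, then 1 h dark dye loading / Signal: Fluo-4 NW calcium fluorescence / Evaluation: B-scored fluorescence response ratio / Benchmarks: positive and negative control wells on each plate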
MrgX1 antagonist: antagonists of human MrgX1 receptor, primary screen, HEK293 cells, Fluo-4 calcium flux. Mas-related G-protein coupled receptor member X1 (Homo sapiens), Q96LB2. BAM8-22 antagonism; stronger effect = lower value. B-score at 10 µM. actives 1.3% (n = 310,000). AID 588676, 2011;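 active means calcium-response B-score plate-corrected more than 3 library SD below zero, starting fluorescence within 5 deviations, no agonist response on first addition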;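 further: peak minus trough fluorescence over baseline after final BAM8-22 challenge near maximal dose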
RGS4 pot: RGS4 potentiators or activators, primary screen, cell-based, HEK293 M3R inducible RGS4, calcium flux; carbachol calcium flux Fluo4; stronger effect = lower value; B-score at 10 µM; actives 0.92% (n = 310,000);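 active means B-score of the integrated calcium signal more than 4 SD below the library mean, with starting fluorescence not abnormally high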;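 further: negative B-score means reduced calcium response which marks RGS4 activation or potentiation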
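Material: Inducible-RGS4 HEK293 cells carrying M3 receptor; also added: carbachol at ECmax as muscarinic agonist stimulus; incubation: compound preincubation 20 min at room temperature before agonist; signal: Fluo4-AM (2 µM) calcium-flux fluorescence, kinetic read; measure: integrated calcium ratio converted to B score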
MrgX1 PAM: positive allosteric modulators of MrgX1, primary screen, HEK293 cells, Fluo-4 calcium flux | Mas-related G-protein coupled receptor member X1 (Homo sapiens), Q96LB2 | FDSS; stronger effect = higher value | B-score at 10 µM | actives 0.63% (n = 310,000) | AID 588675, 2011;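 active means plate-corrected calcium response at least 3 library SD above typical, normal starting fluorescence, not activating the receptor alone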;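 further: compound read alongside a low EC10 to EC30 dose of BAM8-22 agonist; peak minus trough fluorescence over baseline measured at the second addition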
RGS4 block: RGS4 inhibitors, primary screen, cell-based, HEK293 M3R inducible RGS4, calcium flux | Regulator of G-protein signaling 4 (Homo sapiens), P49798 | Fluo-4 calcium flux; stronger effect = higher value; triggered by carbachol at its EC20 | B-score at 10 µM | actives 0.45% (n = 310,000) | AID 463165, 2010;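 active means B-score, a plate-corrected calcium signal, over three deviations above library mean, with baseline fluorescence within five deviations of library mean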;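 further: RGS4 expression induced by doxycycline in cells with stable M3 receptor; B-score is computed from the integrated fluorescence ratio over baseline after carbachol; higher B-score means a larger calcium signal and so more RGS4 inhibition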
Target sequence (P49798 whole entry, looked up): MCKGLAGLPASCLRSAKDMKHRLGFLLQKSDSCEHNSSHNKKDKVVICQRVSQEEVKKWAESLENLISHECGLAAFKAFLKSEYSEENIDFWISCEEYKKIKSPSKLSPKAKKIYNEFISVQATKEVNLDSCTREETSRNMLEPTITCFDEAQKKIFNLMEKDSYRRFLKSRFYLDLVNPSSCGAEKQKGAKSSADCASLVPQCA
MrgX1 ant reconf: MrgX1 receptor antagonists, duplicate retest, confirmation, HEK293 cells, Fluo-4 calcium flux. shares compounds with MrgX1 antagonist. BAM8-22 calcium flux; stronger effect = lower value. remaining BAM8-22 calcium response % of control (stronger effect = lower value), % at 10 µM. actives 19% (n = 2,300). AID 602420, 2012;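 active means remaining agonist calcium response no higher than 100% minus 3 SD of agonist-only control wells, with starting fluorescence near control levels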;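 further: agonist BAM8-22 given at a near maximal EC90 to ECmax level; peak minus minimum fluorescence divided by baseline after agonist addition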
HEK293 Ca flux: nonspecific calcium signal in parental HEK293, confirmation, counter-screen for MrgX1 antagonist project, parental HEK293 cells, Fluo-4 calcium flux; shares compounds with MrgX1 antagonist; Fluo-4 calcium fluorescence, FDSS; fluorescence ratio F(max-min)/F0 at 10 µM; actives 2% (n = 4,000); AID 624111, 2012;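 active means duplicate-averaged calcium fluorescence ratio at least three times the standard deviation of buffer wells, a nonspecific response in parental cells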
HEK293 Ca counter: calcium response in parental HEK293 cells, primary screen, counter-screen for MrgX1 allosteric activator project, cell-based, Fluo-4 calcium flux, duplicate; shares compounds with MrgX1 antagonist; Fluo-4 fluorescence ratio; stronger effect = higher value; fluorescence ratio F(max-min)/F0 at 10 µM; actives 0.4% (n = 4,000); AID 624114, 2012;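 active means calcium fluorescence ratio, averaged over duplicates, at least 3 SD of the buffer-well ratio, meaning a nonspecific response in receptor-free cells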;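 further: untransfected parental HEK293 lacking MrgX1 used as counterscreen for MrgX1 allosteric activators; fluorescence change taken during the second addition on a kinetic imager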
HEK293 Ca cntr2: calcium response in parental HEK293 cells, primary screen, counter-screen for MrgX1 agonist project, cell-based, Fluo-4 calcium flux, duplicate, agonist mode; fluorescence ratio F(max-min)/F0 at 10 µM; actives 8.7% (n = 4,000); Fluo-4 calcium fluorescence (FDSS); stronger effect = higher value; shares compounds with MrgX1 antagonist;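 active means calcium fluorescence ratio at least three times the spread of buffer wells, meaning a non-specific response in parental cells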
Starred values were filed as active, the others as inactive; i = inactive; . = not tested or not shown. Most compounds without a hit are left out; they make up all but 3.5% or so of the library.

SMILES	MrgX1 agonist	MrgX1 antagonist	RGS4 pot	MrgX1 PAM	RGS4 block	MrgX1 ant reconf	HEK293 Ca flux	HEK293 Ca counter	HEK293 Ca cntr2
Cc1nonc1C1CCCN1C(=O)c1cc(COc2ccc(F)cc2Cl)on1 (stereo not given)	i	-8.8*	i	i	i	i	i	i	i
CC(=O)Oc1c(-c2ccc(Br)o2)oc2ccccc2c1=O	i	-5.5*	i	i	i	i	i	i	i
CCCN1C2CCCC1CC(NC(=O)Nc1cccc(C(C)=O)c1)C2 (stereo not given)	i	i	i	i	i	.	.	.	.
CC(NC(=O)CSc1nnc(-c2cccnc2)n1N)c1ccccc1 (stereo not given)	i	-4.6*	i	i	i	i	i	i	i
O=C(/C=C/c1ccccc1[N+](=O)[O-])Oc1ccccc1	i	i	i	i	i	.	.	.	.
CC12CCCC[C@@H]1CCC1C2CCC2(C)C1CC[C@@]2(O)CNCCO (stereo not given in full)	i	-7.8*	i	i	i	i	i	i	i
Fc1cccc(Nc2nc3ccccc3n3nnnc23)c1	i	i	i	i	i	.	.	.	.
COc1ccc2c(c1)[nH]c1c(N3CCSCC3)ncnc12	i	-12*	i	i	i	50%*	i	i	i
COc1ccc(C(=O)Nc2nc(-c3cccs3)cs2)cc1	i	-7.6*	i	i	i	i	i	i	i
COCCN(C(=O)C1CC1)c1nnc(-c2cccc(C)c2)s1	i	-5.4*	i	i	i	i	i	i	i
CC(=O)Nc1ccc(NC(=O)C(C)OC(=O)CNS(=O)(=O)c2cccc(Cl)c2)cc1 (stereo not given)	i	i	i	i	i	.	.	.	.
C(=C\c1ccccc1)/CN1CCN(c2ncnc3c2oc2ccccc23)CC1	i	-7.3*	i	i	i	47%*	i	i	i
CN(C)C/C=C(\c1ccc(Br)cc1)c1cccnc1	i	-4.9*	.	i	.	i	i	i	i
C=CCN(c1ccccc1)S(=O)(=O)c1ccc2c(c1)NC(=O)C(C)C(=O)N2 (stereo not given)	i	i	i	i	i	.	.	.	.
CCN(CC(=O)Nc1ccc2c(c1)OCCO2)c1nc(-c2cccnc2)nc2ccccc12	i	-11*	i	i	i	i	i	i	i
Cc1ccc(NC(=O)NCc2ccc3c(c2)OCO3)cc1	i	i	i	i	i	.	.	.	.
Cc1ccc(NC(=S)Nc2ccc(Br)cc2)cc1	i	-5.8*	i	i	i	59%*	i	i	i
CCOC(=O)c1nnc(-c2ccccc2)nc1N1CCSCC1	i	-5.6*	i	i	i	i	i	i	i
COC(=O)c1sc(-c2ccc(C(C)(C)C)cc2)cc1NC(=O)CCC(=O)O	i	-6.6*	i	i	i	58%*	i	i	i
COc1ccc(NC(=O)Cn2nnc(-c3ccccc3NC(=O)c3cccs3)n2)cc1	i	-7*	i	i	i	i	i	i	i
